ChEMBL document CHEMBL3414422, “Synthesis of new steroidal inhibitors of P-glycoprotein-mediated multidrug resistance and biological evaluation on K562/R7 erythroleukemia cells” (J Med Chem, 2015)

How the values were obtained:
[1] = Intrinsic cytotoxicity against human K562 cells assessed as cell survival […] by MTT assay; type: cell-based; settings: read-out: Survival
K562/R7 = assay: Inhibition of p-gp (unknown origin) in doxorubicin-resistant human K562/R7 cells assessed as increase in daunorubicin accumulation measured as fluorescence ratio at 10 uM incubated for 1 hr with 10 uM daunorubicin by flow cytometry relative to control; type: cell-based
How it was run: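 Resistant K562/R7 cells ([…]) incubated 1 h at 37 °C in RPMI 1640 with daunorubicin 10 µM, with or without steroid at 10 µM; intracellular fluorescence read by flow cytometry. Accumulation index = daunorubicin fluorescence ratio with/without modulator. Cyclosporin A as positive control. Duplicates, at least three separate experiments.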

For `CC(=O)[C@H]1CC[C@H]2[C@H]3[C@H]([C@H](O[C@@H]4CCCCO4)C[C@]12C)[C@@]1(C)CCC(=O)C[C@@H]1C[C@H]3OC(=O)c1ccccc1`, the viability [1] was 77.8% and the Ratio (K562/R7) was 2.4.
For `COC(=O)CCC(C)[C@H]1CC[C@H]2[C@@H]3[C@H](O[C@@H]4CCCCO4)C[C@@H]4CC(=O)CC[C@]4(C)[C@H]3C[C@H](OC(=O)c3ccccc3)[C@]12C` (some centres undefined), the viability [1] was 51.3% and the Ratio (K562/R7) was 2.9.
